Data set [1] concerns Rattus norvegicus. Nature of the data set: Antidiabetic activity in ZDF rat assessed as body weight gain at 0.1 mg/kg, po QD for 40 days (reference value: 133+/-9 g). It counts as functional. A digest of the protocol: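 Male ZDF rats, starting at about 6 weeks old, were dosed orally once daily for 40 days in 1.5% CMC/0.2% Tween 20 suspension, n = 8/group. Body weight was followed over the study. Gain was calculated per animal from day 0 to day 40 and compared with vehicle and pioglitazone (3 mg/kg) groups. Data are mean ± SEM.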

The nature of data set [2]: Cmax in ZDF rat at 3 mg/kg, po. Further details: dose 3 mg/kg, route oral. To be noted: in vivo. The format is ADME, organism-based. In short, it runs like this:
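Male ZDF rats; satellite animals outside the efficacy groups were given oral doses of 3, 10 or 100 mg/kg. Plasma Cmax and AUC were calculated from these animals.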

Usually Cmax stands for the peak of the concentration-time curve.

As for `CCc1nc2c(C)cc(CC(C)C)nc2n1[C@H]1CCc2cc(-c3ccccc3-c3nnn[nH]3)ccc21`, the Activity in data set [1] is recorded as 128 g. Further, the Cmax in data set [2] was found to be 267 ng/mL.
